Results on 24 molecules are retold here after ChEMBL document CHEMBL3400028, “Evaluation of Aconitum diterpenoid alkaloids as antiproliferative agents” (2015).

What all share (format): functional
A short description of assay [1]: Antiproliferative activity against multidrug-resistant P-gp expressing human KBVIN cells by sulforhodamine B assay. A digest of the protocol:
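Vincristine-resistant KB subline kept in 100 nM vincristine, then grown 7–10 days without it before testing. RPMI 1640 with 10% FBS, 37 °C, 5% CO2. 3–5 × 10³ cells/well exposed 72 h to a concentration series, paclitaxel as assay control. SRB staining after TCA fixation, A515 read. GI50 is the 50% absorbance reduction versus untreated cells; three or more experiments.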
In general terms: The SRB assay estimates cell density from bound dye.

Another assay has as its system DU-145. In words: Antiproliferative activity against human DU145 cells by sulforhodamine B assay. A digest of the protocol:
(§1)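 Cells in RPMI 1640 (25 mM HEPES, 2 mM L-glutamine, 10% heat-inactivated FBS, antibiotics) at 37 °C, 5% CO2. Seeded at 3–5 × 10³/well with graded concentrations, paclitaxel as assay control, for 72 h. TCA-fixed, stained with 0.04% SRB, dye dissolved in 10 mM Tris, A515 read. GI50 is the concentration halving absorbance versus untreated cells; three or more experiments.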

The nature of assay [2]: Selectivity ratio of GI50 for human KB cells to GI50 for multidrug-resistant P-gp expressing human KBVIN cells. The method, boiled down: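 Ratio of GI50 in parental KB to GI50 in P-gp-overexpressing KB-VIN. […] KB-VIN cells were grown 7–10 days without vincristine before the assay.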
The test system of the next assay is A549. Nature of the assay: Antiproliferative activity against human A549 cells by sulforhodamine B assay. The method, boiled down: as §1
The next assay deals with KB. In words: Antiproliferative activity against human KB cells by sulforhodamine B assay. A digest of the protocol: as §1

As usually defined, the GI50 is the concentration that inhibits growth by half. Read a high GI50 as lower sensitivity of the cells. Consider `C=C1[C@H]2C[C@@H]3C4N5C[C@]6(C)CCC[C@@]47[C@@H]6[C@@]5(O)C[C@]3([C@@H]1OC(=O)CC)[C@H]7[C@H]2O`, for which the GI50 (in assay [1]; with DU-145; with A549; with KB) was > 20 µM throughout. Also, in assay [2], the RatioGI50 is given as >20.

For `CCN1C[C@]2(COC)CC[C@H](OC(=O)c3ccc([N+](=O)[O-])cc3)[C@]34C1[C@@](O)([C@@H](OC)[C@H]23)[C@@]1(O)C[C@H](OC)[C@H]2C[C@@H]4[C@@H]1[C@H]2O`, the GI50 (in assay [1]; with DU-145; in the assay on A549; with KB) was > 20 µM throughout. The RatioGI50 in assay [2] is >20.

As to `COC[C@]12CN(C)C3C4[C@H](OC)[C@H]1[C@@]3([C@@H](OC)C[C@H]2O)[C@@H]1C[C@@]2(O)[C@H](OC(=O)c3ccccc3)[C@@H]1[C@]4(OC)[C@@H](O)[C@@H]2OC` [HOKBUSINE A], the GI50 (in assay [1]; with DU-145; in the assay with A549; in the assay on KB) was > 20 µM throughout. The RatioGI50 in assay [2] is >20.

In the case of `CCN1C[C@]2(COC)CC[C@H](OC(=O)c3ccc(C(F)(F)F)cc3)[C@]34C1[C@@](O)([C@@H](OC)[C@H]23)[C@@]1(O)C[C@H](OC)[C@H]2C[C@@H]4[C@@H]1[C@H]2O`, the GI50 (in assay [1]; with DU-145; with A549; with KB) was > 20 µM throughout. Also, the RatioGI50 in assay [2] was >20.

As for `C=C1[C@H]2C[C@@H]3C4N5C[C@]6(C)CCC[C@@]47[C@@H]6[C@@]5(O)C[C@]3([C@@H]1O)[C@H]7[C@H]2OC(c1ccccc1)(c1ccccc1)c1ccccc1`, the GI50 in assay [1] is 5.2 µM; in the assay with DU-145, 6 µM; in the assay with A549, 6.4 µM; in the assay with KB it was 6.6 µM. For the same molecule, the RatioGI50 in assay [2] is recorded as 1.3.

`C=C1[C@H]2C[C@@H]3C4N5C[C@]6(C)CCC[C@@]47[C@@H]6[C@@]5(OC(=O)c4ccc(OC)c(OC)c4)C[C@]3([C@@H]1OC(=O)c1ccc(OC)c(OC)c1)[C@H]7[C@H]2O`: the GI50 (in assay [1]; with DU-145; with A549; with KB) was 10 µM in each case. Also, the RatioGI50 in assay [2] amounted to 10.

As to `C=C1[C@H]2C[C@@H]3C4N5C[C@]6(C)CCC[C@@]47[C@@H]6[C@@H]5C[C@]3([C@@H]1O)[C@H]7[C@H]2OC(=O)c1ccc(C(F)(F)F)cc1`, the GI50 (in assay [1]; with DU-145; in the assay with A549; in the assay with KB) was 10 µM throughout. In addition, the RatioGI50 in assay [2] is given as 10.

Consider `C=C1[C@H]2C[C@@H]3C4N(C(C)=O)C[C@]5(C)CCC[C@@]46[C@@H]5C(=O)C[C@]3([C@@H]1OC(C)=O)[C@H]6[C@H]2OC(C)=O` (some centres not stated), for which the GI50 (in assay [1]; in the assay on DU-145; with A549; in the assay with KB) was > 20 µM each time.

Consider `C=C1[C@H]2C[C@@H]3C4N5C[C@]6(C)CCC[C@@]47[C@@H]6[C@@]5(O)C[C@]3([C@@H]1O)[C@H]7[C@H]2OC(=O)c1ccc(C(F)(F)F)cc1`, for which the GI50 (in assay [1]; in the assay with DU-145; in the assay with A549; with KB) was 10 µM throughout. The RatioGI50 in assay [2] came out at 10.

In the case of `C=C1[C@H]2C[C@H]3C4N5C[C@]6(C)CCC[C@]47[C@H]([C@H]2OC(=O)/C=C/c2ccccc2)C3(C[C@]5(O)[C@H]67)[C@@H]1O`, the GI50 in assay [1] amounted to 6.4 µM; with DU-145, 6.5 µM; in the assay on A549, 8.4 µM; with KB, 7 µM. The RatioGI50 in assay [2] is given as 1.1.

Regarding `CCN1C[C@]2(COC)[C@H](O)C[C@H](O)[C@]34C1[C@@](O)([C@@H](OC)[C@H]23)[C@@]1(O)C[C@H](OC)[C@H]2C[C@@H]4[C@@H]1[C@H]2OC(=O)c1ccccc1`, the concentration for 50% growth inhibition (GI50) (in assay [1]; in the assay with DU-145; with A549; in the assay with KB) was > 20 µM in each case. Moreover, in assay [2], the RatioGI50 is listed as >20.

Turning to `C=C1[C@H]2C[C@@H]3C4N5C[C@]6(C)CCC[C@@]47[C@@H]6[C@@]5(OC(=O)c4cccc(C(F)(F)F)c4)C[C@]3([C@@H]1O)[C@H]7[C@H]2OC(=O)c1cccc(C(F)(F)F)c1`, the GI50 (in assay [1]; in the assay on DU-145; in the assay on A549; in the assay on KB) was > 20 µM in each case. The RatioGI50 in assay [2] is on record as >20.

`CCN1C[C@]2(C)CC[C@H](O)[C@@]34C5C[C@@H]6[C@@H](OC)C[C@@](O)(C5[C@H]6O)[C@@H](CC23)C14` (some centres not stated) [KARACOLINE]: the 50% growth inhibitory concentration (GI50) (in assay [1]; in the assay on DU-145; with A549; in the assay on KB) was > 20 µM throughout. Further, the RatioGI50 in assay [2] is >20.

Turning to `C=C1[C@H]2C[C@@H]3C4N5C[C@]6(C)CCC[C@@]47[C@@H]6[C@@H]5C[C@]3([C@@H]1O)[C@H]7[C@H]2OC(=O)c1ccc(OC(F)(F)F)cc1`, the GI50 (in assay [1]; in the assay with DU-145; with A549; with KB) was 10 µM in each case. Moreover, the RatioGI50 in assay [2] is given as 10.

On to `C=C1[C@H]2C[C@@H]3C4N5C[C@]6(C)CCC[C@@]47[C@@H]6[C@@H]5C[C@]3([C@@H]1O)[C@H]7[C@H]2OC(=O)c1ccccc1C(F)(F)F`, for which the GI50 (in assay [1]; in the assay with DU-145; in the assay on A549; in the assay on KB) was > 20 µM in each case. Moreover, the RatioGI50 in assay [2] was >20.

Consider `C=C1[C@H]2C[C@@H]3C4N5C[C@]6(C)CCC[C@@]47[C@@H]6[C@@]5(OC(=O)c4ccc([N+](=O)[O-])cc4)C[C@]3([C@@H]1O)[C@H]7[C@H]2O`, for which the GI50 (in assay [1]; with DU-145; in the assay with A549; with KB) was > 20 µM each time. Besides, the RatioGI50 in assay [2] is >20.

For `C=C1[C@H]2C[C@H]3C4N5C[C@]6(C)CCC[C@]47[C@H]([C@H]2O)C3(C[C@]5(O)[C@H]67)[C@@H]1O` [PSEUDOKOBUSINE], the GI50 (in assay [1]; with DU-145; in the assay with A549; with KB) was > 20 µM throughout. Moreover, the RatioGI50 in assay [2] is >20.

Regarding `C=C1[C@H]2C[C@@H]3C4N5C[C@]6(C)CCC[C@@]47[C@@H]6[C@@]5(O)C[C@]3([C@@H]1OC(C)=O)[C@H]7[C@H]2O`, the GI50 (in assay [1]; in the assay with DU-145; in the assay on A549; with KB) was > 20 µM in each case.

Turning to `C=C1[C@H]2C[C@@H]3C4N5C[C@]6(C)CCC[C@@]47[C@@H]6[C@@]5(OC(=O)c4ccc([N+](=O)[O-])cc4)C[C@]3([C@@H]1OC(=O)c1ccc([N+](=O)[O-])cc1)[C@H]7[C@H]2O`, the GI50 (in assay [1]; with DU-145; with A549; in the assay on KB) was > 20 µM in each case. For the same molecule, the RatioGI50 in assay [2] was >20.

For the molecule `C=C1[C@H]2C[C@@H]3C4N5C[C@]6(C)CCC[C@@]47[C@@H]6[C@@]5(O)C[C@]3([C@@H]1OC(=O)c1ccc(OC)c(OC)c1)[C@H]7[C@H]2O`, the GI50 (in assay [1]; in the assay with DU-145; in the assay with A549; in the assay on KB) was > 20 µM in each case. Moreover, in assay [2], the RatioGI50 is >20.

As to `CCN1C[C@]2(COC)CC[C@H](OC(=O)c3ccc([N+](=O)[O-])cc3)[C@]34C1[C@@](O)([C@@H](OC)[C@H]23)[C@@]1(O)C[C@H](OC)[C@H]2C[C@@H]4[C@@H]1[C@H]2OC(=O)c1ccc([N+](=O)[O-])cc1`, the GI50 (in assay [1]; with DU-145; in the assay on A549; in the assay on KB) was > 20 µM each time. For the same molecule, the RatioGI50 in assay [2] was >20.

Consider `C=C1[C@@H](O)[C@]23C[C@@H]1[C@@H](OC(=O)c1ccc(OC)cc1)C[C@H]2[C@@]12C4C3C[C@@H]1[C@@](C)(CC[C@H]2O)CN4CC`, for which the GI50 (in assay [1]; with DU-145; with A549; in the assay with KB) was > 20 µM in each case. Further, the RatioGI50 in assay [2] is >20.

For the molecule `C=C1[C@H]2C[C@H]3C4N5C[C@]6(C)CCC[C@]47[C@H]([C@H]2O)C3(C[C@]5(OC(=O)c2ccc(OC)cc2)[C@H]67)[C@@H]1O`, the GI50 (in assay [1]; with DU-145; in the assay with A549; in the assay on KB) was > 20 µM throughout. Further, the RatioGI50 in assay [2] is listed as >20.

As to `C=C1[C@H]2C[C@@H]3C4N5C[C@]6(C)CCC[C@@]47[C@@H]6[C@@]5(O)C[C@]3([C@@H]1OC(C)=O)[C@H]7[C@H]2OC(C)=O`, the GI50 (in assay [1]; with DU-145; in the assay with A549; in the assay with KB) was > 20 µM each time.
